Legend:
[1] = biological target: Transient receptor potential cation channel subfamily A member 1 (Rattus norvegicus) (UniProt Q6RI86); test: (§1) Antagonist activity at rat TRPA1 expressed in CHO-TREX cells assessed as inhibition of cinnamaldehyde-induced calcium flux incubated 10 mins prior to cinnamaldehyde addition by FLIPR assay relative to control; format: cell-based; design: concentration or dose not given beside the values
In short: (§2)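 TRPA1-expressing CHO-TREX cells, channel expression induced with tetracycline (0.5 µg/mL human, 1 µg/mL mouse or rat). Cells loaded with Fluo4-AM for 90 min at room temperature, washed, then test agent added in HBSS/20 mM HEPES/2.5 mM probenecid/0.1% BSA. Agonist added 10 min later at EC80: human cinnamaldehyde 30 µM, AITC 2.5 µM, dibenzoxazepine-carboxamide 5 nM; rat and mouse cinnamaldehyde 40 µM. FLIPR calcium flux; mean of triplicates fitted to sigmoidal dose-response curves.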

[2] = biological target: Transient receptor potential cation channel subfamily A member 1 (Rattus norvegicus, UniProt Q6RI86); test: as §1; format: cell-based; in short: as §2
[3] = Volume of distribution at steady state in Wistar rat at 5 mg/kg, iv; format: ADME, organism-based; design: dose 5 mg/kg, route intravenous; conditions: in vivo, read-out: Vdss
In short: (§3)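 Wistar rats given 5 mg/kg i.v. at 2.5 mg/mL in 10% EtOH/30% PEG300/60% solutol.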

[4] = test system: CHO-K1; test: Selectivity ratio of IC50 for human TRPV3 expressed in CHOK1 cells to IC50 for human TRPA1 expressed in CHO-TREX cells; format: cell-based
In short: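 Calcium influx was measured by FLIPR in Fluo4-AM-loaded cells: hTRPV3 CHO-K1 challenged with 40 µM 2-APB, and hTRPA1 CHO-TREX (0.5 µg/mL tetracycline) challenged with 30 µM cinnamaldehyde, 2.5 µM AITC or 5 nM dibenzoxazepine carboxamide, all at EC80. Compounds were added 10 min ahead of agonist in HEPES-buffered HBSS with probenecid. Sigmoidal curves were fitted to triplicate means.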

[5] = AUC in Balb/C mouse at 20 mg/kg, po; format: ADME, organism-based; design: dose 20 mg/kg, route oral; conditions: plasma
In short: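 Balb/C mice dosed by oral gavage at 20 mg/kg as a suspension in 0.5% methylcellulose/0.5% Tween80.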

[6] = Clearance in Balb/C mouse at 5 mg/kg, iv; format: ADME, organism-based; design: dose 5 mg/kg, route intravenous; conditions: in vivo
In short: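 Balb/C mice given 5 mg/kg i.v. at 2.5 mg/mL in 10% EtOH/30% PEG300/60% solutol.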

[7] = Half life in Wistar rat at 5 mg/kg, iv; format: ADME, organism-based; design: dose 5 mg/kg, route intravenous; conditions: in vivo; in short: as §3
[8] = biological target: Transient receptor potential cation channel subfamily A member 1 (Mus musculus) (UniProt Q8BLA8); test: (§4) Antagonist activity at mouse TRPA1 expressed in CHO-TREX cells assessed as inhibition of cinnamaldehyde-induced calcium flux incubated 10 mins prior to cinnamaldehyde addition by FLIPR assay relative to control; format: cell-based; design: concentration or dose not given beside the values; in short: as §2
[9] = biological target: Transient receptor potential cation channel subfamily A member 1 (Mus musculus, UniProt Q8BLA8); test: as §4; format: cell-based; in short: as §2
[10] = biological target: T1, Transient receptor potential cation channel subfamily V member 3 (Homo sapiens, UniProt Q8NET8); test: (§5) Antagonist activity at human TRPV3 expressed in CHOK1 cells assessed as inhibition of 2-APB-induced calcium flux incubated 10 mins prior to 2-APB addition by FLIPR assay relative to control; format: cell-based, CHO-K1
T1 sequence (Q8NET8 whole entry): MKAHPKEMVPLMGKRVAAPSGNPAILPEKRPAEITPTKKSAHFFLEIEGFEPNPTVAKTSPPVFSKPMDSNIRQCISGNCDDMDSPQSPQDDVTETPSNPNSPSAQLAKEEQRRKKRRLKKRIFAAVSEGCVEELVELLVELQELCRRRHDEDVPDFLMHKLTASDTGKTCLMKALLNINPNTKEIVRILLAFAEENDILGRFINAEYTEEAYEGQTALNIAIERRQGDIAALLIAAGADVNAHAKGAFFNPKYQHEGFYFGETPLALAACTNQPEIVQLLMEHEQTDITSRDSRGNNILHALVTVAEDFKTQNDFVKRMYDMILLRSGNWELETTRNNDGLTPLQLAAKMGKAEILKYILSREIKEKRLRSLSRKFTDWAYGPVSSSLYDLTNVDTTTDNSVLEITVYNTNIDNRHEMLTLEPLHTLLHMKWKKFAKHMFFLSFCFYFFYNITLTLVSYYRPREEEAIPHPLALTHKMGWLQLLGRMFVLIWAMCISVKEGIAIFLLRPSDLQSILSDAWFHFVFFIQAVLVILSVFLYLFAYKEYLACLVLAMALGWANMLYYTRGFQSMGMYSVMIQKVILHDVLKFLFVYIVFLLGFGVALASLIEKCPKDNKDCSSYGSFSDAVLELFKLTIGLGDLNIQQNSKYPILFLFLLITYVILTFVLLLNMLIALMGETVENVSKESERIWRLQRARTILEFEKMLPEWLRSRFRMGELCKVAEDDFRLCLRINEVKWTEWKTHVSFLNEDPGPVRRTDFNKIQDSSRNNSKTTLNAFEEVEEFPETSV

[11] = biological target: T2, Transient receptor potential cation channel subfamily V member 3 (Homo sapiens) (UniProt Q8NET8); test: as §5; format: cell-based; design: concentration or dose not given beside the values; conditions: CHO-K1
T2 sequence (whole entry): T1 sequence (Q8NET8 whole entry)

[12] = test system: Mus musculus; test: Reduction in sensitivity to cold surface in po dosed naive mouse assessed as latency to respond with behavioral queues measured after 40 mins; format: functional, organism-based
In short: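 Naive mice (n = 7 per group) gavaged with vehicle (0.5% methylcellulose/0.5% Tween80), 10 or 100 mg/kg. After 40 min acclimation at room temperature, each mouse was placed on a −5 °C Peltier cold plate for up to 2 min. Latency to first jump, brisk hindpaw lift or flick/lick was recorded.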

[13] = test system: Rattus norvegicus; test: Reversal of FCA-induced mechanical hyperalgesia in Wistar rat at 10 mg/kg, po after 1 to 3 hrs; format: functional
In short: (§6)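 Paw withdrawal thresholds taken in both hind paws before and 72 h after intraplantar complete Freund's adjuvant in one paw. Oral vehicle (0.5% methylcellulose/0.5% Tween 80) or 3, 10 or 30 mg/kg given, with thresholds read at 1, 3 and 6 h. % reversal = (postdose − predose)/(naive − predose) × 100. D50 is the dose calculated to give 50% reversal.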

[14] = biological target: T3, Transient receptor potential cation channel subfamily A member 1 (Homo sapiens, UniProt O75762); test: Antagonist activity at human TRPA1 expressed in CHO-TREX cells assessed as inhibition of dibenzo[b,f ][1,4]oxazepine-4-carboxamide-induced calcium flux incubated 10 mins prior to dibenzo[b,f ][1,4]oxazepine-4-carboxamide addition by FLIPR assay relative to control; format: cell-based; in short: as §2
[15] = Clearance in Wistar rat at 5 mg/kg, iv; format: ADME, organism-based; design: dose 5 mg/kg, route intravenous; conditions: in vivo; in short: as §3
[16] = biological target: T3, Transient receptor potential cation channel subfamily A member 1; test: Antagonist activity at human TRPA1 expressed in CHO-TREX cells assessed as inhibition of cinnamaldehyde-induced calcium flux incubated 10 mins prior to cinnamaldehyde addition by FLIPR assay relative to control; format: cell-based; in short: as §2
[17] = Tmax in Wistar rat at 10 mg/kg, po; format: ADME, organism-based; design: dose 10 mg/kg, route oral; conditions: in vivo
In short: (§7)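 Male Wistar rats dosed orally at 10 mg/kg as a suspension in 0.5% methylcellulose/0.5% Tween80.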

[18] = test system: Rattus norvegicus; test: Reversal of FCA-induced mechanical hyperalgesia in po dosed Wistar rat after 1 hr; format: functional; in short: as §6
[19] = Cmax in Wistar rat at 10 mg/kg, po; format: ADME, organism-based; design: dose 10 mg/kg, route oral; conditions: in vivo; in short: as §7

T3 sequence (O75762 whole entry): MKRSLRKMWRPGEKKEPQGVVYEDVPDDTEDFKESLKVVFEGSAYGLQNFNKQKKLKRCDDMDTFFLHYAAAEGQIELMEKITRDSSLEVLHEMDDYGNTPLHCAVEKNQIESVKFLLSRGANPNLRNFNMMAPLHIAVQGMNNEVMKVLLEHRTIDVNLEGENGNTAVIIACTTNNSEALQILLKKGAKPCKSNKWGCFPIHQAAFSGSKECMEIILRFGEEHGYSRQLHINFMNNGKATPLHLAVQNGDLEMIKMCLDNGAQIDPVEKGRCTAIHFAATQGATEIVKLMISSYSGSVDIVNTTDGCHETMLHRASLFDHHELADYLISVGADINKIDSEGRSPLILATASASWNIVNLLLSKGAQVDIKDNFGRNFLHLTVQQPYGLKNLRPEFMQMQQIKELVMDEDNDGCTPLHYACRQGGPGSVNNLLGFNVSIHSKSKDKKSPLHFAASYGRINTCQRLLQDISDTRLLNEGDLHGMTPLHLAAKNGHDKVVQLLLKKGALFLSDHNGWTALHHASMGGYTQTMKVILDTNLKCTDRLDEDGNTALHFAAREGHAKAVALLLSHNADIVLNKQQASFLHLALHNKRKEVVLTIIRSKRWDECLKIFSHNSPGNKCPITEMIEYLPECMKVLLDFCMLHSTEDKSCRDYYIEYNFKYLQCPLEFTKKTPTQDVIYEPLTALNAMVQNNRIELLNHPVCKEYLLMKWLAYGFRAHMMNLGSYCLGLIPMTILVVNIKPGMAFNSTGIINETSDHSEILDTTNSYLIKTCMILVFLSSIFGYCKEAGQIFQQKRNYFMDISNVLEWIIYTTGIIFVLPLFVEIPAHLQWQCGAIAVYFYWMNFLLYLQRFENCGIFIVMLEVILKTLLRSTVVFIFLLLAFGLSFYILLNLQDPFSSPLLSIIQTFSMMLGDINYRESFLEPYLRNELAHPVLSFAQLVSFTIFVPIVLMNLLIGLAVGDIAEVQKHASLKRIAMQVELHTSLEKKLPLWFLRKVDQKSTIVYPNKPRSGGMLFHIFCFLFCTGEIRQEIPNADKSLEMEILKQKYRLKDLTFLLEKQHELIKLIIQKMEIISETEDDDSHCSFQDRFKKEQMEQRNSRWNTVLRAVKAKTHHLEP
Transient receptor potential cation channel subfamily A member 1 (Rattus norvegicus), sequence (Q6RI86 whole entry): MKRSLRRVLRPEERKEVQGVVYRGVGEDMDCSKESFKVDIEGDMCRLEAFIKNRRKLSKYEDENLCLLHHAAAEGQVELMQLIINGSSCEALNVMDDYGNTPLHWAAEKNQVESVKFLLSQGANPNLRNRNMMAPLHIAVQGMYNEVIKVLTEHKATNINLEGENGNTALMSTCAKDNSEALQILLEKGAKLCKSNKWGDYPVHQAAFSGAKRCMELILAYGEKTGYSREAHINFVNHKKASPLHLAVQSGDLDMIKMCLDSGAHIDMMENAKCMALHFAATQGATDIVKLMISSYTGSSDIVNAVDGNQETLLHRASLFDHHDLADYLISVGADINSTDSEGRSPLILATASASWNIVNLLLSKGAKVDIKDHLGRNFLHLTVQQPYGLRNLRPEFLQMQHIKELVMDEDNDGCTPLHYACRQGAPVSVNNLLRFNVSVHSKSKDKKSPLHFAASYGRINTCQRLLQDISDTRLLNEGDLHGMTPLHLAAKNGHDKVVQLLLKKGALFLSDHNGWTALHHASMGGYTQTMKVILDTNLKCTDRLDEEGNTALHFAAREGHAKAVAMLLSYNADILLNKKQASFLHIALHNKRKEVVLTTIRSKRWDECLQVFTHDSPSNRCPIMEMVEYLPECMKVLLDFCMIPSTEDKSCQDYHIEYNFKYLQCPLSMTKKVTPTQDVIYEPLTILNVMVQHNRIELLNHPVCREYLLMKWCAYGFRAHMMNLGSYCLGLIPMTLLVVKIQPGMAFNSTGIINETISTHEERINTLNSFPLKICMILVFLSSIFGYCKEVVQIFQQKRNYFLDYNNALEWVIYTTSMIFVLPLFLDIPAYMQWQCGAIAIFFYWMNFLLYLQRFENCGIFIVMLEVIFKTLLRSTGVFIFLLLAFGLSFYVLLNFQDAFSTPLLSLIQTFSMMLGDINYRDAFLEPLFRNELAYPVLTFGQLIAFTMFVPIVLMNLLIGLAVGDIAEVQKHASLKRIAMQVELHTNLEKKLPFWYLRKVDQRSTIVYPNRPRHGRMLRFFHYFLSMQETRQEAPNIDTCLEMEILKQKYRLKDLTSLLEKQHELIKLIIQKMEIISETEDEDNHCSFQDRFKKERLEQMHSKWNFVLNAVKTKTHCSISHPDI
Transient receptor potential cation channel subfamily A member 1 (Rattus norvegicus, UniProt Q6RI86), sequence (Q6RI86 whole entry): as above
Transient receptor potential cation channel subfamily A member 1 (Mus musculus), sequence (Q8BLA8 whole entry): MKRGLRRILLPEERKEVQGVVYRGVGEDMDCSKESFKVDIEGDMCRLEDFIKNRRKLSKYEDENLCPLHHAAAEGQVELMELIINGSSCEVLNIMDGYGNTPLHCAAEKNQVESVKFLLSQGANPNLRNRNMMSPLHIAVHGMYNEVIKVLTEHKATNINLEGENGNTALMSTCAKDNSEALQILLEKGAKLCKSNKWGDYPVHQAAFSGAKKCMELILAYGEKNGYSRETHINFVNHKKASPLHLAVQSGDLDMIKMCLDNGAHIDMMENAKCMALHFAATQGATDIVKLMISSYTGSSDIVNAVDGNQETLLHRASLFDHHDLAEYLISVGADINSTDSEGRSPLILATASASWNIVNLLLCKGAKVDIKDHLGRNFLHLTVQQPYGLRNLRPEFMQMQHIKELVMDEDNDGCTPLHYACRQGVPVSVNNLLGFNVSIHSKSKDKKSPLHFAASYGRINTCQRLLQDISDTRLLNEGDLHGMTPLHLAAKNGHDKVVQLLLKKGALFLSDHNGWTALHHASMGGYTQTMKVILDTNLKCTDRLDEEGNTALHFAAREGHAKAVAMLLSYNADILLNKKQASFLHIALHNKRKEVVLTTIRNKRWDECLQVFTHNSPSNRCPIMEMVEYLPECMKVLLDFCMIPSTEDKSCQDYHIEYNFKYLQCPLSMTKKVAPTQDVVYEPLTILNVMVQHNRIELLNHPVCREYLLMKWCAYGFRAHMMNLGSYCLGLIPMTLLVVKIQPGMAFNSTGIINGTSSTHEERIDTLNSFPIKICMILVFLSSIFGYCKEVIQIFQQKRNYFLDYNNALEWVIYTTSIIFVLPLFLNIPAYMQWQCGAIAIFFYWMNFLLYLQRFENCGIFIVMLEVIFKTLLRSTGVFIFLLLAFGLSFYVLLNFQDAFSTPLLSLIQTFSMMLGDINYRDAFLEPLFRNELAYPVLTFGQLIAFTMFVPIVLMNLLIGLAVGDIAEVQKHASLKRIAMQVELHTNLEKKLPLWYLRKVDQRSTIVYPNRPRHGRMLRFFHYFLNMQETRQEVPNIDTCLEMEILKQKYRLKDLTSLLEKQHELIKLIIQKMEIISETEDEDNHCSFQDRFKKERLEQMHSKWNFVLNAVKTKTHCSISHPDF
Transient receptor potential cation channel subfamily A member 1 (Mus musculus, UniProt Q8BLA8), sequence (Q8BLA8 whole entry): as above

Work on Cc1cc2[nH]ncc2cc1-c1ccccc1C(F)(F)F yielded an inhibition [1] of 99%, an IC50 [2] of 89 nM and a Vd [3] of 2.39 L/kg. It also gave a Ratio IC50 [4] of over 100, an AUC [5] of 5.59 µM·h and a clearance [6] of 39.3 mL/min/kg. For the same compound, the half-life [7] was 4.3 h, the inhibition [8] was 100% and the IC50 [9] was 53 nM. For the same compound, the IC50 [10] was over 30000 nM, the inhibition [11] was 0% and the Activity [12] was “Dose-dependent effect”. The Activity [13] was 58.6%, the IC50 [14] was 20 nM and the inhibition [14] was 100%. For the same compound, the clearance [15] was 25.7 mL/min/kg, the IC50 [16] was 15 nM and the inhibition [16] was 99%. For the same compound, the Tmax [17] was 0.5 h, the D50 [18] was 5.5 mg/kg and the Cmax [19] was 3.53 µM.

Source: ChEMBL document CHEMBL3297713, “Discovery, optimization, and biological evaluation of 5-(2-(trifluoromethyl)phenyl)indazoles as a novel class of transient receptor potential A1 (TRPA1) antagonists” (J Med Chem, 2014)
